# Results pooled from the literature.
# Lines come from different studies, so protocols differ. pIC50: −log10 of the molar value.
# Read-out: cell growth or viability
Structure (SMILES),cell line,assay,conditions,endpoint,result
O=c1ccc2ccc3occc3c2o1,RD,WST-1,48 h,pIC50,4.89
Cc1cccc(-n2ncc(Cl)c(Cl)c2=O)c1,NCI-H2122,resazurin,96 h,pIC50,5.94
COc1c2c(cc3c1OCO3)[C@]13C=C[C@H](OC)C[C@@H]1[N@](C2)C[C@H]3OC(=O)c1ccoc1,A2780,WST-1,,pIC50,< 5.00
O=C(O)C(Cl)Cl,LoVo,MTT,72 h,pIC50,< 4.30
O=C(O)CCCc1ccc(N(CCCl)CCCl)cc1,A2780,CCK-8,48 h,pIC50,< 4.30
N.N.[Cl][Pt][Cl],LoVo,ATP luminescence,,GI50,1.7 µg/mL
O=c1c2ccccc2nc(S)n1-c1ccccc1,LoVo,LDH,"200 µg/mL, 24 h",viability,63%
COc1c2c(cc3c1OCO3)[C@]13C=C[C@H](OC)C[C@@H]1[N@](C2)C[C@H]3OC(=O)c1ccco1,A2780,WST-1,,pIC50,< 5.00
CCCCCCCCCCCCCCCC[N+](C)(C)C,LLC-PK1,MTT,,pIC50,5.22
O=c1ccc2cc3ccoc3cc2o1,RD,WST-1,48 h,pIC50,4.55
c1ccc2c(c1)[I+]c1ccccc1-2,Caco-2,trypan blue,48 h,pIC50,~8.00
